Test results: ChEMBL document CHEMBL1275447 (Antimicrob Agents Chemother, 2008)
Converted amounts (≈) assume the structure as drawn.

Tests used:
[1] = fT>MIC in human infected with Pseudomonas aeruginosa isolate 1050 at 500 mg administered as 4 hr infusion; format: functional
[2] = Cmax in Pseudomonas aeruginosa ATCC 27853 infected neutropenic ICR mouse at 10 mg/kg, sc administered as single dose 2 hrs postinfection by HPLC; format: ADME, organism-based; set-up: dose 10 mg/kg, route subcutaneous; settings: in vivo
In short: (§1)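 Neutropenic mice (cyclophosphamide ip 150 and 100 mg/kg, 4 and 1 days before inoculation) with uranyl nitrate 5 mg/kg ip 3 days before, for renal impairment. Thigh infection with ATCC 27853 at 10⁶ CFU/ml, 0.1 ml per thigh. Single sc doses 2 h later. Intracardiac blood from 6–12 mice per time point, eight time points over 4 h. Serum assayed by HPLC (linear 0.5–40 μg/ml). One-compartment first-order fit.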

[3] = fT>MIC in human infected with Pseudomonas aeruginosa isolate 931 at 500 mg administered as 1 hr infusion; format: functional
[4] = fT>MIC in neutropenic mouse infected with Pseudomonas aeruginosa isolate 1055 at 500 mg administered as 4 hr infusion; format: functional
In short: (§2)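 Mouse fT>MIC was modelled with first-order one-compartment serum PK and 25.2% binding. Mice were neutropenic (cyclophosphamide) with uranyl nitrate renal impairment. Subcutaneous doses were 5.5, 2.25, 4.5, 4.5, 4.5, 4.5, 0.75, 0.375 mg/kg at 0, 0.5, 1.5, 2.5, 3.5, 4.5, 6, 7.5 h per 8-h interval over 24 h.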

[5] = fT>MIC in human infected with Pseudomonas aeruginosa isolate 886 at 500 mg administered as 1 hr infusion; format: functional
[6] = AUC in Pseudomonas aeruginosa ATCC 27853 infected neutropenic ICR mouse at 500 mg administered as 4 hr infusion; format: ADME, organism-based; settings: plasma, iv
[7] = Half-life in Pseudomonas aeruginosa ATCC 27853 infected neutropenic ICR mouse at 150 mg/kg, sc administered as single dose 2 hrs postinfection; format: ADME, organism-based; set-up: dose 150 mg/kg, route subcutaneous; settings: in vivo; in short: as §1
Pseudomonas aeruginosa [8] = assay: Antibacterial activity against Pseudomonas aeruginosa isolate 886 by microdilution method; format: functional
[9] = fT>MIC in human infected with Pseudomonas aeruginosa isolate 1082 at 500 mg administered as 4 hr infusion; format: functional
[10] = fT>MIC in human infected with Pseudomonas aeruginosa isolate 936 at 500 mg administered as 1 hr infusion; format: functional
[11] = fT>MIC in human infected with Pseudomonas aeruginosa isolate 927 at 500 mg administered as 1 hr infusion; format: functional
[12] = fT>MIC in human infected with Pseudomonas aeruginosa isolate 936 at 500 mg administered as 4 hr infusion; format: functional
[13] = fT>MIC in neutropenic mouse infected with Pseudomonas aeruginosa isolate 935 at 500 mg administered as 4 hr infusion; format: functional; in short: as §2
[14] = AUC (0 to 24 hrs) in Pseudomonas aeruginosa ATCC 27853 infected neutropenic ICR mouse at 10 mg/kg, sc administered as single dose 2 hrs postinfection; format: ADME, organism-based; set-up: time < 24 hr, dose 10 mg/kg, route subcutaneous; settings: plasma; in short: as §1
[15] = fT>MIC in neutropenic mouse infected with Pseudomonas aeruginosa isolate 1029 at 500 mg administered as 4 hr infusion; format: functional
[16] = fT>MIC in human infected with Pseudomonas aeruginosa isolate 1036 at 500 mg administered as 1 hr infusion; format: functional
[17] = fT>MIC in human infected with Pseudomonas aeruginosa isolate 993 at 500 mg administered as 4 hr infusion; format: functional
[18] = fT>MIC in neutropenic mouse infected with Pseudomonas aeruginosa isolate 1058 at 500 mg administered as 4 hr infusion; format: functional; in short: as §2
[19] = fT>MIC in neutropenic mouse infected with Pseudomonas aeruginosa isolate 944 at 500 mg administered as 1 hr infusion; format: functional
In short: (§3)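 Free-drug time above MIC simulated from one-compartment mouse serum PK (25.2% protein binding). The mice were cyclophosphamide-neutropenic and uranyl nitrate-renally impaired. Regimen was subcutaneous 10, 15, 2.5, 1.25, 0.5, 0.25 mg/kg at 0, 0.5, 2.5, 4, 5.5, 7 h, repeated every 8 h over 24 h.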

[20] = fT>MIC in neutropenic mouse infected with Pseudomonas aeruginosa isolate 1005 at 500 mg administered as 1 hr infusion; format: functional
[21] = fT>MIC in human infected with Pseudomonas aeruginosa isolate 1058 at 500 mg administered as 1 hr infusion; format: functional
[22] = fT>MIC in human infected with Pseudomonas aeruginosa isolate 1082 at 500 mg administered as 1 hr infusion; format: functional
Pseudomonas aeruginosa [23] = assay: Antibacterial activity against Pseudomonas aeruginosa isolate 1062 by microdilution method; format: functional
[24] = Tmax in Pseudomonas aeruginosa ATCC 27853 infected neutropenic ICR mouse at 50 mg/kg, sc administered as single dose 2 hrs postinfection by HPLC; format: ADME, organism-based; set-up: dose 50 mg/kg, route subcutaneous; settings: in vivo; in short: as §1
[25] = fT>MIC in neutropenic mouse infected with Pseudomonas aeruginosa isolate 869 at 500 mg administered as 1 hr infusion; format: functional; in short: as §3
Pseudomonas aeruginosa [26] = assay: Antibacterial activity against Pseudomonas aeruginosa isolate 1060 by microdilution method; format: functional
In short: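 CLSI broth microdilution in cation-adjusted Mueller-Hinton broth (20–25 mg/liter Ca, 10–12.5 mg/liter Mg). Standard inoculum 10⁵ CFU/ml, incubated in ambient air. Clinical hospital isolates.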

[27] = Cmax in Pseudomonas aeruginosa ATCC 27853 infected neutropenic ICR mouse at 500 mg administered as 1 hr infusion; format: ADME, organism-based; set-up: dose 500 mg; settings: in vivo, iv
[28] = fT>MIC in neutropenic mouse infected with Pseudomonas aeruginosa isolate 896 at 500 mg administered as 4 hr infusion; format: functional; in short: as §2

For `C[C@@H](O)[C@H]1C(=O)N2C(C(=O)O)=C(S[C@@H]3CN[C@H](CNS(N)(=O)=O)C3)[C@H](C)[C@H]12` [DORIPENEM], which fT>MIC [1] is on record?
The fT>MIC was 55%.

And the Cmax [2]?
Its Cmax is 16300 ng/mL.

What about the “fT>MIC” value [3] of the same compound?
The value was 27.5%.

And the “fT>MIC” value [4]?
The value was 95%.

What about the “fT>MIC” value [5] of the same compound?
Its value is 90%.

And the AUC at 4 h [6]?
The AUC at 4 h was 34400 ng·h/mL.

And the half-life [7]?
The half-life was 26.4 min.

And the MIC (Pseudomonas aeruginosa [8])?
The MIC was 0.25 µg/mL (≈ 0.595 µM).

What about the fT>MIC [9] of the same compound?
The fT>MIC was 80%.

What about the “fT>MIC” value [10] of the same compound?
Its value is 17.5%.

What about the “fT>MIC” value [11] of the same compound?
The value was 7.5%.

And the fT>MIC [12]?
Its fT>MIC is 0%.

What about the “fT>MIC” value [13] of the same compound?
Its value is 82.5%.

And the AUC(0-t) at 24 h [14]?
The AUC(0-t) at 24 h was 13500 ng·h/mL.

And the “fT>MIC” value [15]?
Its value is 100%.

And the “fT>MIC” value [16]?
The value was 40%.

And the “fT>MIC” value [17]?
Its value is 100%.

And the “fT>MIC” value [18]?
Its value is 70%.

And the fT>MIC [19]?
Its fT>MIC is 30%.

What about the fT>MIC [20] of the same compound?
Its fT>MIC is 55%.

And the “fT>MIC” value [21]?
Its value is 40%.

What about the “fT>MIC” value [22] of the same compound?
Its value is 55%.

What about the MIC (Pseudomonas aeruginosa [23]) of the same compound?
Its MIC is 0.5 µg/mL (≈ 1.19 µM).

And the Tmax [24]?
The Tmax was 22.8 min.

What about the fT>MIC [25] of the same compound?
The fT>MIC was 90%.

And the MIC (Pseudomonas aeruginosa [26])?
The MIC was 4 µg/mL (≈ 9.51 µM).

What about the Cmax [27] of the same compound?
The Cmax was 28400 ng/mL.

What about the “fT>MIC” value [28] of the same compound?
The value was 0%.
